Source: ChEMBL document CHEMBL2331230, “Synthesis, anticancer and antioxidant activities of 2,4,5-trimethoxy chalcones and analogues from asaronaldehyde: structure-activity relationship” (Eur J Med Chem, 2013)
In brackets after ≈: the same amount, converted by molar mass.

Legend:
[1] = system: Radical scavenging activity; assay: Antioxidant activity assessed as DPPH free radical scavenging activity after 15 mins by spectrophotometric analysis; type: functional
Outline: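 Test samples at several concentrations mixed with stock DPPH (final concentration not stated), made up to 3 ml in methanol, incubated 15 min. Absorbance at 517 nm read against a sample-free blank. Ascorbic acid at various concentrations as standard. Values are means of triplicates from three independent experiments.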

HeLa = assay: Cytotoxicity against human HeLa cells assessed as growth inhibition after 72 hrs by MTT assay; type: functional, cell-based
Outline: (§1)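 Cells grown in DMEM with 10% FBS, seeded at 10,000 per well, and treated after 24 h with a concentration series ending at […]; pristimerin as positive control. After 72 h, MTT (5 mg/ml) added for 3 h. Formazan dissolved in DMSO, read at 570 nm. IC50 is the concentration giving 50% growth inhibition; mean ± S.D. of three tests in triplicate.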

[2] = Antioxidant activity assessed as nitric oxide scavenging activity after 2.5 hrs by Griess assay; type: functional
Outline: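 Sodium nitroprusside, 10 mM in phosphate saline buffer pH 7.4, added to samples at various concentrations and held 2.5 h at room temperature. Nitrite detected with Griess reagent at 546 nm against a blank. Inhibition (%) = (1 − A1/A0)×100, with A0 the control. Ascorbic acid as standard. Means of triplicates from three independent experiments.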

MCF7 = assay: Cytotoxicity against human MCF7 cells assessed as growth inhibition after 72 hrs by MTT assay; type: functional, cell-based; details: MCF7, 72 h; outline: as §1
SW982 = assay: Cytotoxicity against human SW982 cells assessed as growth inhibition after 72 hrs by MTT assay; type: functional, cell-based; details: SW982, 72 h; outline: as §1
[3] = Antioxidant activity in rat erythrocytes assessed as inhibition of phenyl hydrazine-induced haemolysis after 1 hr; type: functional, cell-based; details: erythrocyte
Outline: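 20% PCV erythrocyte suspension made from rat blood. Samples at various concentrations combined with 0.5 mM phenyl hydrazine and erythrocyte suspension in phosphate buffered saline (3 ml total). Incubated 37 °C for 1 h, centrifuged 1000 g for 10 min, supernatant absorbance at 540 nm. α-Tocopherol as positive control.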

| Structure (SMILES) | IC50 [1] [µg/mL] | IC50 (HeLa) [µM] | IC50 [2] [µg/mL] | IC50 (MCF7) [µM] | IC50 (SW982) [µM] | IC50 [3] [µg/mL] |
| --- | --- | --- | --- | --- | --- | --- |
| COc1cc(OC)c(OC)cc1/C=C/C(=O)c1ccc(F)cc1 | 4.71 (≈ 14.9 µM) | 28.6 | 1.963 (≈ 6.21 µM) | 30 | 32.5 | 2.216 (≈ 7.01 µM) |
| CC=Cc1cc(OC)c(OC)cc1OC [CIS-ASARONE] | – | 126 | – | 129 | > 150 | – |
| COc1cc(OC)c(OC)cc1/C=C/C(=O)c1cc(OC(C)=O)ccc1OC(C)=O | 4.65 (≈ 11.2 µM) | 57.9 | 2.37 (≈ 5.72 µM) | 63.7 | 78.5 | 2.327 (≈ 5.62 µM) |
| COc1cc(OC)c(OC)cc1/C=C/C(=O)c1cc(OCc2ccccc2)cc(OCc2ccccc2)c1 | 5.002 (≈ 9.8 µM) | 26.9 | 2.092 (≈ 4.1 µM) | 23.3 | 69.9 | 2.167 (≈ 4.24 µM) |
| COC(=O)[C@]1(C)CC[C@]2(C)CC[C@]3(C)C4=CC=C5C(=CC(=O)C(O)=C5C)[C@]4(C)CC[C@@]3(C)[C@@H]2C1 [PRISTIMERIN] | – | 3.42 | – | 0.87 | 1.28 | – |
| COc1cc(OC)c(OC)cc1/C=C/C(=O)c1ccc([N+](=O)[O-])cc1 | 4.754 (≈ 13.8 µM) | > 150 | 1.982 (≈ 5.77 µM) | > 150 | > 150 | 2.337 (≈ 6.81 µM) |
| COc1cc(OC)c(OC)cc1/C=C/C(=O)c1ccc(O)cc1O | 4.368 (≈ 13.2 µM) | 37.6 | 2.763 (≈ 8.36 µM) | 33.8 | 32.4 | 2.373 (≈ 7.18 µM) |
| COc1cc(OC)c(OC)cc1/C=C/C(=O)c1cccc(C(F)(F)F)c1 | 5.153 (≈ 14.1 µM) | > 150 | 2.085 (≈ 5.69 µM) | > 150 | > 150 | 2.302 (≈ 6.28 µM) |
| COc1cc(OC)c(OC)cc1/C=C/C(=O)c1ccc(O)cc1 | 4.293 (≈ 13.7 µM) | – | 2.502 (≈ 7.96 µM) | 182 | 155 | 2.285 (≈ 7.27 µM) |
| COc1cc(OC)c(OC)cc1/C=C/C(=O)c1ccc(Br)cc1 | 4.318 (≈ 11.4 µM) | 31.7 | 2.224 (≈ 5.9 µM) | 18.3 | 38.2 | 2.3 (≈ 6.1 µM) |
| COc1cc(OC)c(-c2cc(=O)c3cc(O)ccc3o2)cc1OC | 4.487 (≈ 13.7 µM) | > 150 | 2.142 (≈ 6.52 µM) | > 150 | > 150 | 2.141 (≈ 6.52 µM) |
| COc1cc(OC)c(C2CC(=O)c3cc(O)ccc3O2)cc1OC (stereo not drawn) | 4.566 (≈ 13.8 µM) | > 150 | 2.434 (≈ 7.37 µM) | > 150 | > 150 | 2.14 (≈ 6.48 µM) |
| COc1cc(OC)c(OC)cc1/C=C/C(=O)c1ccccc1 | 4.506 (≈ 15.1 µM) | > 150 | 2.012 (≈ 6.74 µM) | > 150 | > 150 | 2.225 (≈ 7.46 µM) |
| COc1cc(OC)c(OC)cc1/C=C/C(=O)c1ccc(-n2ccnc2)cc1 | 4.757 (≈ 13.1 µM) | > 150 | 1.972 (≈ 5.41 µM) | > 150 | > 150 | 2.481 (≈ 6.81 µM) |
| COc1cc(OC)c(-c2oc3ccc(O)cc3c(=O)c2O)cc1OC | 4.496 (≈ 13.1 µM) | > 150 | 2.33 (≈ 6.77 µM) | > 150 | > 150 | 2.154 (≈ 6.26 µM) |
| COc1cc(OC)c(OC)cc1/C=C/C(=O)c1ccc(Cl)c([N+](=O)[O-])c1 | 4.472 (≈ 11.8 µM) | 16.5 | 1.99 (≈ 5.27 µM) | 16.4 | 20.6 | 2.151 (≈ 5.69 µM) |
| COc1cc(OC)c(-c2cc(=O)c3cc(Cl)ccc3o2)cc1OC | 4.973 (≈ 14.3 µM) | > 150 | 2.145 (≈ 6.19 µM) | > 150 | > 150 | 2.125 (≈ 6.13 µM) |
| COc1cc(OC)c(-c2cc(=O)c3ccc(O)cc3o2)cc1OC | 4.808 (≈ 14.6 µM) | > 150 | 2.273 (≈ 6.92 µM) | > 150 | > 150 | 2.147 (≈ 6.54 µM) |
| COc1cc(OC)c(C(=O)/C=C/c2cc(OC)c(OC)cc2OC)c(OC)c1 | 5.023 (≈ 12.9 µM) | 108 | 1.977 (≈ 5.09 µM) | 51.4 | 96.5 | 2.134 (≈ 5.49 µM) |
| COc1cc(OC)c(OC)cc1/C=C/C(=O)c1ccc(Cl)cc1 | 4.593 (≈ 13.8 µM) | 36.5 | 2.014 (≈ 6.05 µM) | 29.5 | 58.5 | 2.298 (≈ 6.91 µM) |
| COc1ccc(C(=O)/C=C/c2cc(OC)c(OC)cc2OC)cc1 | 4.394 (≈ 13.4 µM) | 37.6 | 2.07 (≈ 6.3 µM) | 33.9 | 60.5 | 2.178 (≈ 6.63 µM) |
| COc1cc(OC)c(OC)cc1/C=C/C(=O)c1cc(O)ccc1O | 2.653 (≈ 8.03 µM) | > 150 | 2.444 (≈ 7.4 µM) | > 150 | > 150 | 2.103 (≈ 6.37 µM) |
| COc1cc(OC)c(OC)cc1/C=C/C(=O)c1ccc(N2CCOCC2)cc1 | 4.269 (≈ 11.1 µM) | > 150 | 2.078 (≈ 5.42 µM) | > 150 | > 150 | 2.121 (≈ 5.53 µM) |
| COc1cc(C(=O)/C=C/c2cc(OC)c(OC)cc2OC)ccc1O | 4.31 (≈ 12.5 µM) | > 150 | 2.462 (≈ 7.15 µM) | 95.5 | > 150 | 2.163 (≈ 6.28 µM) |
| COc1cc(OC)c(OC)cc1/C=C/C(=O)c1ccc(C)cc1 | 4.325 (≈ 13.8 µM) | 42.2 | 2.181 (≈ 6.98 µM) | 33 | 81.1 | 2.236 (≈ 7.16 µM) |
| COc1cc(OC)c(OC)cc1/C=C/C(=O)c1cc(Cl)ccc1O | 5.073 (≈ 14.5 µM) | > 150 | 2.32 (≈ 6.65 µM) | > 150 | > 150 | 2.233 (≈ 6.4 µM) |
| Cc1c(C)c2c(c(C)c1O)CC[C@@](C)(CCC[C@H](C)CCC[C@H](C)CCCC(C)C)O2 [ALPHA-TOCOPHEROL] | – | – | – | – | – | 3.658 (≈ 8.49 µM) |
| COc1cc(OC)c(-c2oc3ccc(Cl)cc3c(=O)c2O)cc1OC | 4.68 (≈ 12.9 µM) | > 150 | 2.106 (≈ 5.81 µM) | > 150 | > 150 | 2.144 (≈ 5.91 µM) |
| O=C1O[C@H]([C@@H](O)CO)C(O)=C1O [ASCORBIC ACID] | 3.039 (≈ 17.3 µM) | – | 2.632 (≈ 14.9 µM) | – | – | – |
